Test results as given in PubChem BioAssay AID635 (SRMLSC, 2007).

Tested on: E. coli BW25113 growth inhibition, OD615
Test: growth inhibition of wild-type E. coli BW25113 pool, dose response, OD615 (AID 635);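 note: growth measured after 20 h with compound at 37 °C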
Conditions: pooled mutant strains
How it was run: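 Material: Keio BW25113 knockout pool, 1,275 strains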

Row | SMILES | IC50 [µM]
1 | c1ccc(-c2cccc(-c3ccccn3)n2)nc1 | 41.8
2 | CCC(=O)N1CCN(c2cc3c(cc2F)c(=O)c(C(=O)O)cn3CC)CC1 | 4.01
3 | COc1cc(Cc2cnc(N)nc2N)cc(OC)c1OC | 0.595
4 | C=CCNc1ncnc2c1[nH]c1ccc(C)cc12 | 41.7
5 | Oc1c(CN2CCCCC2)cc(Br)c2cccnc12 | 37.5
6 | O=c1ccsn1Cc1ccccc1 | 34.6
7 | CC(=O)OCC1=C(C(=O)O)N2C(=O)[C@@H](NC(=O)Cc3cccs3)[C@H]2SC1 | 10.5
8 | CN1CCN(c2c(F)cc3c(=O)c(C(=O)O)cn4c3c2SCC4)CC1 | 1.11
9 | CCCCNc1cc(C)nc(NCc2ccccc2)n1 | 98.5
10 | CC(=O)c1c(C)n([O-])c2ccccc2[n+]1=O | 48.6
11 | CCCCOc1ccc(NC2=NC3(CCCCC3)N=C(N)N2)cc1 | 41
12 | COc1c(N2CCNC(C)C2)c(F)cc2c(=O)c(C(=O)O)cn(C3CC3)c12 (centres undefined) | < 0.195
13 | COc1ccc(OCC(O)CNc2ccc(Br)cc2)cc1 (centres undefined) | 102
14 | O=S1(=O)Nc2c(ccc3cccnc23)-c2ccccc21 | 20.3
15 | CCn1cc(C(=O)NCc2ccc3c(c2)OCO3)c(=O)c2cc(F)c(N3CCN(C)CC3)cc21 | 28.6
16 | CCn1cc(C(=O)O)c(=O)c2cc(F)c(N3CCN(C(=O)Nc4ccccc4)CC3)cc21 | 4.05
17 | NC1C2CN(c3nc4c(cc3F)c(=O)c(C(=O)O)cn4-c3ccc(F)cc3F)CC12 (centres undefined) | 0.006
18 | CN(C)[C@@H]1C(=O)C(C(N)=O)=C(O)[C@@]2(O)C(=O)C3=C(O)c4c(O)ccc(Cl)c4[C@@H](O)[C@H]3C[C@@H]12 | 0.579
19 | CO[C@@]1(NC(=O)Cc2cccs2)C(=O)N2C(C(=O)O)=C(COC(N)=O)CS[C@@H]21 | 9.78
